Source: ChEMBL document CHEMBL1138520, “Molecular and conformational determinants of pituitary adenylate cyclase-activating polypeptide (PACAP) for activation of the PAC1 receptor” (J Med Chem, 2009)
Where a SMILES comes first, the peptide text is derived from it. [ ]: non-standard residue; d: D form. Aad = N[C@@H](CCCC(=O)O)C(=O)O

What was measured:
[1] = molecular target: T1, Pituitary adenylate cyclase-activating polypeptide type I receptor (Homo sapiens, UniProt P41586); assay: Agonist activity at human recombinant PAC1 receptor expressed in CHO cells assessed as PACAP38-induced calcium mobilization by FLIPR assay relative to PACAP38; type: functional, cell-based
Summary of the method: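 CHO cells stably expressing recombinant human PAC1, plated 24 h before assay, loaded with fluo-4 AM for 60 min at 37 °C in the dark, then rinsed into HBSS for 15 min at 37 °C. Peptide was added 18 s into a 150 s read (ex 480/em 525 nm), at final concentrations of 1 × 10-12 to 1 × 10^-5 M. Response was normalised to 1 × 10^-5 M PACAP38 on each plate. EC50 and efficacy came from nonlinear regression; 4-10 independent assays in duplicate.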
Target sequence in this assay (P41586 21-468 limits assumed): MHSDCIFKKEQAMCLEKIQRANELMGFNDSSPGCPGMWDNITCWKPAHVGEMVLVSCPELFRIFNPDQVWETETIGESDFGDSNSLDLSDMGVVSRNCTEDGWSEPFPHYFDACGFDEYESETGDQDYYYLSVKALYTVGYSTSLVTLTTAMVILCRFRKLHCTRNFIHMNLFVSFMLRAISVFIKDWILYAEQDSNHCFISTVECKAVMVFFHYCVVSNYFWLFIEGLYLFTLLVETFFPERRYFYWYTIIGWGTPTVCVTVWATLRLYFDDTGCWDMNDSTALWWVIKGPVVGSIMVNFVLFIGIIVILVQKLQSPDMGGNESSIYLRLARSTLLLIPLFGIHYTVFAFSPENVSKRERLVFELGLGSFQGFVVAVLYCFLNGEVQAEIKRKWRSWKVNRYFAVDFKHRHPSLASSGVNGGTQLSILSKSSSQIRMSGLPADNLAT

[2] = molecular target: T1, Pituitary adenylate cyclase-activating polypeptide type I receptor; assay: Displacement of [125I]Ac-PACAP27 from human recombinant PAC1 receptor expressed in CHO cells by gamma- counter; type: cell-based
Target sequence in this assay (P41586 whole entry): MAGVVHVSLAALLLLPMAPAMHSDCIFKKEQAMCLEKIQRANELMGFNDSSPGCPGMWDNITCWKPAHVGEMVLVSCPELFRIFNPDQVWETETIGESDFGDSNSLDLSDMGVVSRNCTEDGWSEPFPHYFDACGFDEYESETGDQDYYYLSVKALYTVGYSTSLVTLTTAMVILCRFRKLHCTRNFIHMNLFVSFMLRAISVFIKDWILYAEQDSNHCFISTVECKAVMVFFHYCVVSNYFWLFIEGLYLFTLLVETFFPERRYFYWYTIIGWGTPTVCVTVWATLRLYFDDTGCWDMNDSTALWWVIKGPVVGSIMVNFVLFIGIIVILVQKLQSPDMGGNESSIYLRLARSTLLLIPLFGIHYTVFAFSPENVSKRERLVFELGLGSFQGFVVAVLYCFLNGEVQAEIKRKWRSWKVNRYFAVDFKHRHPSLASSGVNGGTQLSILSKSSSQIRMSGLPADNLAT

[3] = molecular target: T1, Pituitary adenylate cyclase-activating polypeptide type I receptor; assay: Agonist activity at human recombinant PAC1 receptor expressed in CHO cells assessed as PACAP38-induced calcium mobilization by FLIPR assay; type: functional, cell-based
Summary of the method: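 CHO cells stably expressing recombinant human PAC1, plated 24 h before assay, loaded with fluo-4 AM for 60 min at 37 °C in the dark, then rinsed into HBSS for 15 min at 37 °C. EC50 and efficacy came from nonlinear regression; 4-10 independent assays in duplicate.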
Target sequence in this assay (P41586 whole entry): as above

SMILES	Emax [1] [%]	IC50 [2] [µM]	EC50 [3] [µM]
CC[C@H](C)[C@H](NC(=O)CNC(=O)[C@H](CC(=O)O)NC(=O)[C@H](CO)NC(=O)[C@@H](N)Cc1cnc[nH]1)C(=O)N[C@@H](Cc1ccc(O)cc1)C(=O)N[C@H](C(=O)N[C@@H](CC(=O)O)C(=O)N[C@@H](CO)C(=O)N[C@@H](Cc1ccc(O)cc1)C(=O)N[C@@H](CO)C(=O)N[C@@H](CCCNC(=N)N)C(=O)N[C@@H](Cc1ccc(O)cc1)C(=O)N[C@@H](CCCNC(=N)N)C(=O)N[C@@H](CCCCN)C(=O)N[C@@H](CCC(N)=O)C(=O)N[C@@H](CCSC)C(=O)N[C@@H](C)C(=O)N[C@H](C(=O)N[C@@H](CCCCN)C(=O)N[C@@H](CCCCN)C(=O)N[C@@H](Cc1ccc(O)cc1)C(=O)N[C@@H](CC(C)C)C(=O)N[C@@H](C)C(=O)N[C@@H](C)C(=O)N[C@H](C(=O)N[C@@H](CC(C)C)C(N)=O)C(C)C)C(C)C)[C@@H](C)O	108	0.0079	0.0077
CC[C@H](C)[C@H](NC(=O)CNC(=O)[C@H](CC(=O)O)N(C)C(=O)[C@H](CO)NC(=O)[C@@H](N)Cc1cnc[nH]1)C(=O)N[C@@H](Cc1ccccc1)C(=O)N[C@H](C(=O)N[C@@H](CC(=O)O)C(=O)N[C@@H](CO)C(=O)N[C@@H](Cc1ccc(O)cc1)C(=O)N[C@@H](CO)C(=O)N[C@@H](CCCNC(=N)N)C(=O)N[C@@H](Cc1ccc(O)cc1)C(=O)N[C@@H](CCCNC(=N)N)C(=O)N[C@@H](CCCCN)C(=O)N[C@@H](CCC(N)=O)C(=O)N[C@@H](CCSC)C(=O)N[C@@H](C)C(=O)N[C@H](C(=O)N[C@@H](CCCCN)C(=O)N[C@@H](CCCCN)C(=O)N[C@@H](Cc1ccc(O)cc1)C(=O)N[C@@H](CC(C)C)C(=O)N[C@@H](C)C(=O)N[C@@H](C)C(=O)N[C@H](C(=O)N[C@@H](CC(C)C)C(N)=O)C(C)C)C(C)C)[C@@H](C)O	89.2	0.0252	0.418
CC[C@H](C)[C@H](NC(=O)CNC(=O)[C@H](CC(N)=O)NC(=O)[C@H](CO)NC(=O)[C@@H](N)Cc1cnc[nH]1)C(=O)N[C@@H](Cc1ccccc1)C(=O)N[C@H](C(=O)N[C@@H](CC(=O)O)C(=O)N[C@@H](CO)C(=O)N[C@@H](Cc1ccc(O)cc1)C(=O)N[C@@H](CO)C(=O)N[C@@H](CCCNC(=N)N)C(=O)N[C@@H](Cc1ccc(O)cc1)C(=O)N[C@@H](CCCNC(=N)N)C(=O)N[C@@H](CCCCN)C(=O)N[C@@H](CCC(N)=O)C(=O)N[C@@H](CCSC)C(=O)N[C@@H](C)C(=O)N[C@H](C(=O)N[C@@H](CCCCN)C(=O)N[C@@H](CCCCN)C(=O)N[C@@H](Cc1ccc(O)cc1)C(=O)N[C@@H](CC(C)C)C(=O)N[C@@H](C)C(=O)N[C@@H](C)C(=O)N[C@H](C(=O)N[C@@H](CC(C)C)C(=O)NCC(=O)N[C@@H](CCCCN)C(=O)N[C@@H](CCCNC(=N)N)C(=O)N[C@@H](Cc1ccc(O)cc1)C(=O)N[C@@H](CCCCN)C(=O)N[C@@H](CCC(N)=O)C(=O)N[C@@H](CCCNC(=N)N)C(=O)N[C@H](C(=O)N[C@@H](CCCCN)C(=O)N[C@@H](CC(N)=O)C(=O)N[C@@H](CCCCN)C(N)=O)C(C)C)C(C)C)C(C)C)[C@@H](C)O (H-HSNGIFTDSYSRYRKQMAVKKYLAAVLGKRYKQRVKNK-NH2)	22.1	0.0092	0.0522
CC[C@H](C)[C@H](NC(=O)CNC(=O)[C@H](CC(=O)O)NC(=O)[C@H](CO)NC(=O)[C@@H](N)Cc1cncn1C)C(=O)N[C@@H](Cc1ccccc1)C(=O)N[C@H](C(=O)N[C@@H](CC(=O)O)C(=O)N[C@@H](CO)C(=O)N[C@@H](Cc1ccc(O)cc1)C(=O)N[C@@H](CO)C(=O)N[C@@H](CCCNC(=N)N)C(=O)N[C@@H](Cc1ccc(O)cc1)C(=O)N[C@@H](CCCNC(=N)N)C(=O)N[C@@H](CCCCN)C(=O)N[C@@H](CCC(N)=O)C(=O)N[C@@H](CCSC)C(=O)N[C@@H](C)C(=O)N[C@H](C(=O)N[C@@H](CCCCN)C(=O)N[C@@H](CCCCN)C(=O)N[C@@H](Cc1ccc(O)cc1)C(=O)N[C@@H](CC(C)C)C(=O)N[C@@H](C)C(=O)N[C@@H](C)C(=O)N[C@H](C(=O)N[C@@H](CC(C)C)C(N)=O)C(C)C)C(C)C)[C@@H](C)O	96.9	0.0156	0.0525

The next lines start with the values.

Emax [1] [%]	IC50 [2] [µM]	EC50 [3] [µM]	SMILES
18.2	0.0125	0.0376	CC[C@H](C)[C@H](NC(=O)CNC(=O)[C@H](CCCC(=O)O)NC(=O)[C@H](CO)NC(=O)[C@@H](N)Cc1cnc[nH]1)C(=O)N[C@@H](Cc1ccccc1)C(=O)N[C@H](C(=O)N[C@@H](CC(=O)O)C(=O)N[C@@H](CO)C(=O)N[C@@H](Cc1ccc(O)cc1)C(=O)N[C@@H](CO)C(=O)N[C@@H](CCCNC(=N)N)C(=O)N[C@@H](Cc1ccc(O)cc1)C(=O)N[C@@H](CCCNC(=N)N)C(=O)N[C@@H](CCCCN)C(=O)N[C@@H](CCC(N)=O)C(=O)N[C@@H](CCSC)C(=O)N[C@@H](C)C(=O)N[C@H](C(=O)N[C@@H](CCCCN)C(=O)N[C@@H](CCCCN)C(=O)N[C@@H](Cc1ccc(O)cc1)C(=O)N[C@@H](CC(C)C)C(=O)N[C@@H](C)C(=O)N[C@@H](C)C(=O)N[C@H](C(=O)N[C@@H](CC(C)C)C(=O)NCC(=O)N[C@@H](CCCCN)C(=O)N[C@@H](CCCNC(=N)N)C(=O)N[C@@H](Cc1ccc(O)cc1)C(=O)N[C@@H](CCCCN)C(=O)N[C@@H](CCC(N)=O)C(=O)N[C@@H](CCCNC(=N)N)C(=O)N[C@H](C(=O)N[C@@H](CCCCN)C(=O)N[C@@H](CC(N)=O)C(=O)N[C@@H](CCCCN)C(N)=O)C(C)C)C(C)C)C(C)C)[C@@H](C)O (H-HS[Aad]GIFTDSYSRYRKQMAVKKYLAAVLGKRYKQRVKNK-NH2)
105	0.0079	0.0051	CC[C@H](C)[C@H](NC(=O)CNC(=O)[C@H](CC(=O)O)NC(=O)[C@H](C)NC(=O)[C@@H](N)Cc1cnc[nH]1)C(=O)N[C@@H](Cc1ccccc1)C(=O)N[C@H](C(=O)N[C@@H](CC(=O)O)C(=O)N[C@@H](CO)C(=O)N[C@@H](Cc1ccc(O)cc1)C(=O)N[C@@H](CO)C(=O)N[C@@H](CCCNC(=N)N)C(=O)N[C@@H](Cc1ccc(O)cc1)C(=O)N[C@@H](CCCNC(=N)N)C(=O)N[C@@H](CCCCN)C(=O)N[C@@H](CCC(N)=O)C(=O)N[C@@H](CCSC)C(=O)N[C@@H](C)C(=O)N[C@H](C(=O)N[C@@H](CCCCN)C(=O)N[C@@H](CCCCN)C(=O)N[C@@H](Cc1ccc(O)cc1)C(=O)N[C@@H](CC(C)C)C(=O)N[C@@H](C)C(=O)N[C@@H](C)C(=O)N[C@H](C(=O)N[C@@H](CC(C)C)C(=O)NCC(=O)N[C@@H](CCCCN)C(=O)N[C@@H](CCCNC(=N)N)C(=O)N[C@@H](Cc1ccc(O)cc1)C(=O)N[C@@H](CCCCN)C(=O)N[C@@H](CCC(N)=O)C(=O)N[C@@H](CCCNC(=N)N)C(=O)N[C@H](C(=O)N[C@@H](CCCCN)C(=O)N[C@@H](CC(N)=O)C(=O)N[C@@H](CCCCN)C(N)=O)C(C)C)C(C)C)C(C)C)[C@@H](C)O (H-HADGIFTDSYSRYRKQMAVKKYLAAVLGKRYKQRVKNK-NH2)
99.4	0.0067	0.0027	CC[C@H](C)[C@H](NC(=O)CNC(=O)[C@H](CC(=O)O)NC(=O)[C@H](CO)NC(=O)[C@@H](N)Cc1cnc[nH]1)C(=O)N[C@@H](Cc1ccc(O)cc1)C(=O)N[C@H](C(=O)N[C@@H](CC(=O)O)C(=O)N[C@@H](CO)C(=O)N[C@@H](Cc1ccc(O)cc1)C(=O)N[C@@H](CO)C(=O)N[C@@H](CCCNC(=N)N)C(=O)N[C@@H](Cc1ccc(O)cc1)C(=O)N[C@@H](CCCNC(=N)N)C(=O)N[C@@H](CCCCN)C(=O)N[C@@H](CCC(N)=O)C(=O)N[C@@H](CCSC)C(=O)N[C@@H](C)C(=O)N[C@H](C(=O)N[C@@H](CCCCN)C(=O)N[C@@H](CCCCN)C(=O)N[C@@H](Cc1ccc(O)cc1)C(=O)N[C@@H](CC(C)C)C(=O)N[C@@H](C)C(=O)N[C@@H](C)C(=O)N[C@H](C(=O)N[C@@H](CC(C)C)C(=O)NCC(=O)N[C@@H](CCCCN)C(=O)N[C@@H](CCCNC(=N)N)C(=O)N[C@@H](Cc1ccc(O)cc1)C(=O)N[C@@H](CCCCN)C(=O)N[C@@H](CCC(N)=O)C(=O)N[C@@H](CCCNC(=N)N)C(=O)N[C@H](C(=O)N[C@@H](CCCCN)C(=O)N[C@@H](CC(N)=O)C(=O)N[C@@H](CCCCN)C(N)=O)C(C)C)C(C)C)C(C)C)[C@@H](C)O (H-HSDGIYTDSYSRYRKQMAVKKYLAAVLGKRYKQRVKNK-NH2)
105	0.011	0.0084	CC[C@H](C)[C@H](NC(=O)CNC(=O)[C@H](CC(=O)O)NC(=O)[C@H](CO)NC(=O)[C@@H](N)Cc1cnc[nH]1)C(=O)N[C@@H](CC1CCCCC1)C(=O)N[C@H](C(=O)N[C@@H](CC(=O)O)C(=O)N[C@@H](CO)C(=O)N[C@@H](Cc1ccc(O)cc1)C(=O)N[C@@H](CO)C(=O)N[C@@H](CCCNC(=N)N)C(=O)N[C@@H](Cc1ccc(O)cc1)C(=O)N[C@@H](CCCNC(=N)N)C(=O)N[C@@H](CCCCN)C(=O)N[C@@H](CCC(N)=O)C(=O)N[C@@H](CCSC)C(=O)N[C@@H](C)C(=O)N[C@H](C(=O)N[C@@H](CCCCN)C(=O)N[C@@H](CCCCN)C(=O)N[C@@H](Cc1ccc(O)cc1)C(=O)N[C@@H](CC(C)C)C(=O)N[C@@H](C)C(=O)N[C@@H](C)C(=O)N[C@H](C(=O)N[C@@H](CC(C)C)C(N)=O)C(C)C)C(C)C)[C@@H](C)O
